# In ChEMBL document CHEMBL4152200, “Targeting the entrance channel of NNIBP: Discovery of diarylnicotinamide 1,4-disubstituted 1,2,3-triazoles as novel HIV-1 NNRTIs with high potency against wild-type and E138K mutant virus” (Eur J Med Chem, 2018):
# How the values were obtained:
# [1] = system: Human immunodeficiency virus 1; assay: Antiviral activity against HIV1 harboring reverse transcriptase F227L/V106A double mutant infected in human MT4 cells assessed as inhibition of viral replication after 5 days by MTT assay; assay type: functional, organism-based; conditions: Human immunodeficiency virus 1, MT4, 120 h
# [2] = system: Human immunodeficiency virus 1; assay: Antiviral activity against wild-type HIV-1 NL4-3 infected in human TZM-bl cells assessed as inhibition of viral replication after 2 days by bright Glo-luciferase reporter gene assay; assay type: functional, organism-based; conditions: Human immunodeficiency virus 1, NL4-3, TZM-bl, 48 h
# Summary of the method: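 TZM-bl cells infected with 800 TCID₅₀ of NL4-3 in the presence of a range of compound concentrations; single-round infection. After 2 days medium removed, Bright-Glo added and luminescence read. EC₅₀ is the concentration giving a 50% fall in relative light units relative to virus-control wells. Mean ± SD from at least triplicate.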
# [3] = system: Human immunodeficiency virus 1; assay: Resistance factor, ratio of EC50 for HIV1 harboring reverse transcriptase E138K mutant to EC50 for wild-type HIV-1 3B; assay type: functional
# Summary of the method: (§1)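 Resistance fold is EC₅₀ against the mutant strain divided by EC₅₀ against WT IIIB. Both EC₅₀ values come from the 5-day MTT protection assay in MT-4 cells infected with 100–300 CCID₅₀ of virus.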
# [4] = Selectivity index, ratio of CC50 for human MT4 cells to EC50 for HIV1 harboring reverse transcriptase K103N mutant; assay type: toxicity; conditions: read-out: Ratio CC50/EC50
# Summary of the method: (§2)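 SI is CC₅₀ divided by EC₅₀, both by MTT after 5 days in MT-4 cells. CC₅₀ comes from mock-infected cultures run in parallel and is the concentration reducing their viability by 50%. EC₅₀ comes from cultures infected with the given mutant strain at 100–300 CCID₅₀.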
# [5] = Selectivity index, ratio of CC50 for human MT4 cells to EC50 for HIV1 harboring reverse transcriptase Y181C mutant; assay type: toxicity; conditions: read-out: Ratio CC50/EC50; summary of the method: as §2
# [6] = system: Human immunodeficiency virus 1; assay: Antiviral activity against HIV1 harboring reverse transcriptase Y181C mutant infected in human MT4 cells assessed as inhibition of viral replication after 5 days by MTT assay; assay type: functional, organism-based; conditions: Human immunodeficiency virus 1, MT4, 120 h
# [7] = system: Human immunodeficiency virus 1; assay: Antiviral activity against HIV1 harboring reverse transcriptase L100I mutant infected in human MT4 cells assessed as inhibition of viral replication after 5 days by MTT assay; assay type: functional, organism-based; conditions: Human immunodeficiency virus 1, MT4, 120 h
# [8] = system: Human immunodeficiency virus 1; assay: Resistance factor, ratio of EC50 for HIV1 harboring reverse transcriptase F227L/V106A mutant to EC50 for wild-type HIV-1 3B; assay type: functional; summary of the method: as §1
# [9] = Selectivity index, ratio of CC50 for human TZM-bl cells to EC50 for wild-type HIV-1 NL4-3 infected in human TZM-bl cells; assay type: toxicity, cell-based; conditions: read-out: Ratio CC50/EC50
# Summary of the method: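 SI is CC₅₀ divided by EC₅₀ in TZM-bl cells. CC₅₀ from CytoTox-Glo assay, averaged from two independent tests. EC₅₀ from single-round infection with 800 TCID₅₀ NL4-3, luciferase luminescence read at 2 days and expressed relative to virus controls.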
# [10] = Selectivity index, ratio of CC50 for human MT4 cells to EC50 for HIV1 harboring reverse transcriptase L100I mutant; assay type: toxicity; conditions: read-out: Ratio CC50/EC50; summary of the method: as §2
# [11] = Selectivity index, ratio of CC50 for human MT4 cells to EC50 for HIV1 harboring reverse transcriptase Y188L mutant; assay type: toxicity; conditions: read-out: Ratio CC50/EC50; summary of the method: as §2
# [12] = system: Human immunodeficiency virus 1; assay: Antiviral activity against HIV1 harboring reverse transcriptase K103N mutant infected in human MT4 cells assessed as inhibition of viral replication after 5 days by MTT assay; assay type: functional, organism-based; conditions: Human immunodeficiency virus 1, MT4, 120 h
# [13] = target: Human immunodeficiency virus type 1 reverse transcriptase (Human immunodeficiency virus 1, UniProt Q72547); assay: Inhibition of wild-type HIV1 reverse transcriptase assessed as decrease in digoxigenin and biotin-dUTP incorporation in to DNA using poly(A)/oligo(dT)15 as template/primer after 1 hr by ELISA
# Summary of the method: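 Kit ELISA on wild-type HIV-1 RT with poly(A)·oligo(dT)15 as template/primer and digoxigenin- and biotin-labelled dUTP. Incorporated label detected with peroxidase-conjugated anti-digoxigenin antibody and ABTS substrate. IC₅₀ is the concentration inhibiting biotin-dUTP incorporation by 50%.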
# MT4 = assay: (§3) Cytotoxicity against human MT4 cells assessed as decrease in cell viability after 5 days by MTT assay; assay type: cell-based; conditions: mt4, 120 h
# Summary of the method: (§4)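 Mock-infected MT-4 cells, exponentially growing, seeded with compound in culture medium without virus; run in parallel with the antiviral assay. Viability read spectrophotometrically by MTT reduction five days later.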
# [14] = system: Human immunodeficiency virus 1; assay: Resistance factor, ratio of EC50 for HIV1 harboring reverse transcriptase L100I mutant to EC50 for wild-type HIV-1 3B; assay type: functional; summary of the method: as §1
# [15] = system: Human immunodeficiency virus 1; assay: Antiviral activity against wild-type HIV-1 3B infected in human MT4 cells assessed as inhibition of viral replication after 5 days by MTT assay; assay type: functional, organism-based; conditions: Human immunodeficiency virus 1, 3B, MT4, 120 h
# [16] = system: Human immunodeficiency virus 1; assay: Antiviral activity against HIV1 harboring reverse transcriptase E138K mutant infected in human MT4 cells assessed as inhibition of viral replication after 5 days by MTT assay; assay type: functional, organism-based; conditions: Human immunodeficiency virus 1, MT4, 120 h
# [17] = system: Human immunodeficiency virus 1; assay: Antiviral activity against HIV1 harboring reverse transcriptase Y188L mutant infected in human MT4 cells assessed as inhibition of viral replication after 5 days by MTT assay; assay type: functional, organism-based; conditions: Human immunodeficiency virus 1, MT4, 120 h
# Summary of the method: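 MT-4 cells in exponential growth, resuspended into wells holding HIV-1 stock (IIIB, RES056 K103N/Y181C, F227L/V106A, L100I, K103N, E138K, Y181C or Y188L) at 100–300 CCID₅₀, or into mock-infected wells. Viability read by MTT reduction to formazan, measured spectrophotometrically 5 days post-infection. EC₅₀ is the concentration giving 50% protection against virus-induced cytotoxicity.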
# [18] = system: Human immunodeficiency virus 1; assay: Resistance factor, ratio of EC50 for HIV1 harboring reverse transcriptase K103N mutant to EC50 for wild-type HIV-1 3B; assay type: functional; summary of the method: as §1
# [19] = system: Human immunodeficiency virus 1; assay: Antiviral activity against HIV-1 RES056 harboring reverse transcriptase K103N/Y181C double mutant infected in human MT4 cells assessed as inhibition of viral replication after 5 days by MTT assay; assay type: functional, organism-based; conditions: Human immunodeficiency virus 1, RES056, MT4, 120 h
# [20] = system: Human immunodeficiency virus 1; assay: Resistance factor, ratio of EC50 for HIV1 harboring reverse transcriptase Y181C mutant to EC50 for wild-type HIV-1 3B; assay type: functional; summary of the method: as §1
# [21] = system: Human immunodeficiency virus 1; assay: Resistance factor, ratio of EC50 for HIV1 harboring reverse transcriptase Y188L mutant to EC50 for wild-type HIV-1 3B; assay type: functional; summary of the method: as §1
# TZM = assay: Cytotoxicity against human TZM-bl cells by CytoTox-Glo reagent-based assay; assay type: cell-based
# Summary of the method: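 TZM-bl cells exposed to compound at various concentrations. Cytotoxicity measured by CytoTox-Glo assay.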
# [22] = Selectivity index, ratio of CC50 for human MT4 cells to EC50 for HIV1 harboring reverse transcriptase E138K mutant; assay type: toxicity; conditions: read-out: Ratio CC50/EC50; summary of the method: as §2
# [23] = Selectivity index, ratio of CC50 for human MT4 cells to EC50 for HIV1 harboring reverse transcriptase F227L/V106A mutant; assay type: toxicity; conditions: read-out: Ratio CC50/EC50; summary of the method: as §2
# [24] = Selectivity index, ratio of CC50 for human MT4 cells to EC50 for wild-type HIV1 3B; assay type: toxicity; conditions: read-out: Ratio CC50/EC50
# Summary of the method: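 Wild-type HIV-1 IIIB at 100–300 CCID50 added to MT-4 cells with compound, with mock-infected wells in parallel. MTT viability was read at day 5. […] SI = CC50/EC50.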
# [25] = as §3; assay type: cell-based; conditions: MT4 cells; summary of the method: as §4
Compound,EC50 [1] [nM],EC50 [2] [nM],Ratio EC50 [3],selectivity ratio [4],selectivity ratio [5],EC50 [6] [nM],EC50 [7] [nM],Ratio EC50 [8],selectivity ratio [9],selectivity ratio [10],selectivity ratio [11],EC50 [12] [nM],IC50 [13] [nM],CC50 (MT4) [nM],Ratio EC50 [14],EC50 [15] [nM],EC50 [16] [nM],EC50 [17] [nM],Ratio EC50 [18],EC50 [19] [nM],further results
Cc1cc(C)c(Oc2cc(Nc3ccc(C#N)cc3)ncc2C(=O)NCc2cn(CC(=O)N3CCOCC3)nn2)c(C)c1,610,20,1.4,473,761,240,6130,30.5,> 10.8,30,25,380,1570,181000,306.5,20,27,7160,19,15700,Ratio EC50 [20]: 12; Ratio EC50 [21]: 358; CC50 (TZM): > 215000 nM; selectivity ratio [22]: 6800; selectivity ratio [23]: 297
Cc1cc(C)c(Oc2cc(Nc3ccc(C#N)cc3)ncc2C(=O)NCc2cn(CC(=O)N3CCCC3)nn2)c(C)c1,240,24,0.7,214,686,85,960,12,> 9.2,60,39,270,2700,58100,48,20,14,1480,13.5,1430,Ratio EC50 [20]: 4.3; Ratio EC50 [21]: 74; CC50 (TZM): > 221000 nM; selectivity ratio [22]: 4190; selectivity ratio [23]: 245; selectivity ratio [24]: 2900
O=C1Nc2ccc(Cl)cc2[C@@](C#CC2CC2)(C(F)(F)F)O1 [EFAVIRENZ],,,,,,,,,,,,,,,,,,,,,CC50 at 120 h [25]: > 6340 nM
Cc1ccnc2c1NC(=O)c1cccnc1N2C1CC1 [NEVIRAPINE],,,,,,,,,,,,,,,,260,,,,> 15000,CC50 at 120 h [25]: > 15000 nM
